Data: article PMC5753398 (Journal of the American Chemical Society, 2017)
Blank lines part the entries; values can stand above or below the compound they belong to.

Key:
[1] = test system: Shh-mediated Hedgehog signaling (Gli-controlled Firefly luciferase) in NIH3T3 cells; assay: Gli-reporter dual luciferase assay in Shh-N-stimulated NIH3T3 cells; type: cell-based, mouse
[2] = test system: Shh / Hedgehog pathway activation; conditions: read-out: IC50, Shh inhibitory activity in vitro and in cells; similar cell-based assay; cited from earlier work
[3] = test system: GST-Shh, GST-Ihh, or GST-Dhh; assay: Competition assay for Hh analog selectivity; type: binding, human; conditions: 10 μM robotnikinin + 400 nM FLAG-HL2-m5
Outline: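 Competition format: PBS containing 10 μM competitor plus 400 nM FLAG-tagged macrocyclic peptide (recombinant, E. coli) added to wells coated with GST-Shh, GST-Ihh or GST-Dhh (E. coli BL21(DE3)-expressed, Ni-NTA purified). Wells then developed by HRP anti-FLAG antibody, o-phenylenediamine/urea peroxide substrate (pH 5.0) and A450. Relative affinity = (1 − % inhibition)GST-Hh/(1 − % inhibition)GST-Shh. Triplicate, mean and SD.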

Shh/Patched interaction = conditions: read-out: IC50 for inhibition of the Shh/Patched interaction in vitro; ref 25a; cited from earlier work

Compound: CC1=C2C[C@H]3[C@@H](CC=C4C[C@@H](O)CC[C@@]43C)[C@@H]2CC[C@]12O[C@@H]1C[C@H](C)CN[C@H]1[C@H]2C [cyclopamine]
Inhibition of Shh-induced luminescence ([1]; 10 μM, assay validation): full inhibition

Compound: c1ccc2c(Oc3nc(Nc4ccc(N5CCOCC5)cc4)c4ncn(C5CCCCC5)c4n3)cccc2c1 [purmorphamine]
Effect on signaling pathway in HL2-m5-treated cells ([1]; 5 μM purmorphamine added to cells treated with 10 μM HL2-m5): restored activation

Affinity toward Ihh and Dhh relative to Shh [3]: significantly lower affinity
Compound: O=C(C[C@@H]1C/C=C/CCC(=O)O[C@H](c2ccccc2)CNC1=O)NCc1ccc(Cl)cc1 [robotnikinin]
IC50 [2]: ~15 µM

Compound: Ac-TLDDMEEMDGLSD-NH2 [L2-pep]
Inhibitory activity in Gli-reporter assay ([1]; concentrations up to 30 μM, identical conditions): no inhibitory activity

Compound: HHIP370–390: linear HHIP L2-derived peptide from the literature (GDGMITLDDMEEMDGLSDFTG; UniProt Q96QV1 370-390, looked up, fragment)
IC50 (Shh/Patched interaction): 150 µM
